# According to publication PMC5760799 (Journal of Pharmaceutical Analysis, 2011):
# Ends that are not written are not given here.
# Columns and labels:
# [1] = Stability of PSN-1 in rat plasma; format: in vitro ADME; conditions: UPLC-MS/MS, n=6
# [2] = Pharmacokinetic study of PSN-1 in rats after intravenous administration; format: in vivo; conditions: male, Wister, rat, plasma, 3 mg/kg
# In short: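 Six male Wister rats (220–250 g), fasted overnight, received a single iv dose of 3.0 mg/kg. About 0.5 mL of blood was drawn from the ocular vein from 0 to 8 h, with time points split between two groups of three rats. Blood was heparinised, spun at 890g for 10 min and plasma held at –20 °C. Plasma was then precipitated with acetonitrile/0.2% formic acid with thymopentin IS and run by UPLC-MS/MS (SRM). Non-compartmental analysis; mean±SD.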
substance,measurement,setting,value
FLSLIPHIVSGVASIAKHF-NH2 [PSN-1],Accuracy (RE),"[1]; long term, −20 °C for 10 days, added 0.05 μg/mL",−4.9%
same,Accuracy (RE),"[1]; long term, −20 °C for 10 days, added 0.2 μg/mL",−10.1%
same,Accuracy (RE),"[1]; long term, −20 °C for 10 days, added 1.6 μg/mL",−1.8%
same,Accuracy (RE),"[1]; short term, room temperature for 4 h before processing, added 0.05 μg/mL",5.2%
same,Accuracy (RE),"[1]; short term, room temperature for 4 h before processing, added 0.2 μg/mL",−5.5%
same,Accuracy (RE),"[1]; short term, room temperature for 4 h before processing, added 1.6 μg/mL",−5.3%
same,Accuracy (RE),"[1]; three freeze–thaw cycles (−20 to 25 °C), added 0.05 μg/mL",−0.8%
same,Accuracy (RE),"[1]; three freeze–thaw cycles (−20 to 25 °C), added 0.2 μg/mL",3.4%
same,Accuracy (RE),"[1]; three freeze–thaw cycles (−20 to 25 °C), added 1.6 μg/mL",−1.3%
same,AUC(0-inf),[2],1.76 ± 0.404 µg·h/mL
same,AUC(0-t),[2],1.66 ± 0.356 µg·h/mL
same,Cmax,[2],1.29 ± 0.34 µg/mL
same,Tmax,[2],1.02 min
same,Vd,[2],5.23 ± 0.84 L/kg
same,clearance,[2],1.78 L/h/kg
same,half-life,[2],2.08 ± 0.31 h
